Test [1] addresses T1, Nuclear factor NF-kappa-B p105 subunit (Homo sapiens) (UniProt P19838).
T1 sequence (whole entry): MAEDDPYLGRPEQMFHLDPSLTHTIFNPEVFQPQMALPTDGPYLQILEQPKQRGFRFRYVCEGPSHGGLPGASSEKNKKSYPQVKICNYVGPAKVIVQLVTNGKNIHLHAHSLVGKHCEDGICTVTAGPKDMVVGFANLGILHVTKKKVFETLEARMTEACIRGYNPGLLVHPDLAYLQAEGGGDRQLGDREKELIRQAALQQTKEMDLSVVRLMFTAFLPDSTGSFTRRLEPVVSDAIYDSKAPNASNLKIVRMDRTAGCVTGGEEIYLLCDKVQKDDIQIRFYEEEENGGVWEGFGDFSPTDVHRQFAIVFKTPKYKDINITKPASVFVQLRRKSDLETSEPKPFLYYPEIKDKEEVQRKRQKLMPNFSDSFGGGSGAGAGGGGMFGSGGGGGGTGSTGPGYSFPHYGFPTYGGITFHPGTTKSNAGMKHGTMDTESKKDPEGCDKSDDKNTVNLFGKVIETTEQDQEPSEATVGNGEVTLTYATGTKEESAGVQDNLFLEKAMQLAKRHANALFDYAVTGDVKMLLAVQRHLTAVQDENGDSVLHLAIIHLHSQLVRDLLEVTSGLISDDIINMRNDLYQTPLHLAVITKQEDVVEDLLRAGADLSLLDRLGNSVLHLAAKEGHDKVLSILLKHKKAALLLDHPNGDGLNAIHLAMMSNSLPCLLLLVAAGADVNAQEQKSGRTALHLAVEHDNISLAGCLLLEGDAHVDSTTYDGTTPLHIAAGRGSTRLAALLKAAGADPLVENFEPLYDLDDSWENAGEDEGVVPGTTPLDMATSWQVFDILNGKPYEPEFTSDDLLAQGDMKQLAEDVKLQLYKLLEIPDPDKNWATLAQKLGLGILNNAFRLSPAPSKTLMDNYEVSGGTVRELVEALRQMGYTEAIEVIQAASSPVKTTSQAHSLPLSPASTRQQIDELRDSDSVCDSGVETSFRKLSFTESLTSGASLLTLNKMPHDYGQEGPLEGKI
Kind of test: Inhibition of NFkappa p50 isolated from nuclear extract of human HeLa cells assessed as blockade of binding to biotinylated consesus sequence by chemiluminescence assay. Type of test: cell-free. In a few lines:
(§1)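 ELISA-format transcription factor assay. HeLa nuclear extract was treated with samples, and activated p50 or p65 bound to a biotinylated consensus sequence was detected by chemiluminescence on a plate reader. IC50 reported in μM.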

Test [2] concerns HT-29. Briefly: Cytotoxicity against human HT-29 cells after 3 days by SRB assay. Particulars: for EC50: HT-29, 72 h, read-out: ED50 (the source's name). It counts as functional. In a few lines:
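HT-29 colon cancer cells, trypsinized and seeded in 96-well plates, treated with compounds in DMSO (DMSO as negative control). Incubated 3 days at 37 °C, 5% CO2, then fixed, 30 min at room temperature, washed, dried overnight, stained with sulforhodamine B. Dye solubilized in tris-base buffer, absorbance read at 515 nm. Cytotoxicity calculated versus DMSO control, reported as ED50 (μM). Paclitaxel as positive control.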
(In general: The SRB assay estimates cell density from bound dye.)

For test [3], the target named is Transcription factor p65 (Homo sapiens) (UniProt Q04206). Kind of test: Inhibition of NFkappa p65 isolated from nuclear extract of human HeLa cells assessed as blockade of binding to biotinylated consesus sequence by chemiluminescence assay. It counts as cell-free. In outline: as §1

Experimental findings from ChEMBL document CHEMBL1158573, “Cytotoxic and NF-kappaB inhibitory constituents of Artocarpus rigida” (J Nat Prod, 2010) are described below.

Active and inactive are the calls of the source. The rule behind the calls is not given here.

Transcription factor p65 (Homo sapiens), sequence (Q04206 whole entry): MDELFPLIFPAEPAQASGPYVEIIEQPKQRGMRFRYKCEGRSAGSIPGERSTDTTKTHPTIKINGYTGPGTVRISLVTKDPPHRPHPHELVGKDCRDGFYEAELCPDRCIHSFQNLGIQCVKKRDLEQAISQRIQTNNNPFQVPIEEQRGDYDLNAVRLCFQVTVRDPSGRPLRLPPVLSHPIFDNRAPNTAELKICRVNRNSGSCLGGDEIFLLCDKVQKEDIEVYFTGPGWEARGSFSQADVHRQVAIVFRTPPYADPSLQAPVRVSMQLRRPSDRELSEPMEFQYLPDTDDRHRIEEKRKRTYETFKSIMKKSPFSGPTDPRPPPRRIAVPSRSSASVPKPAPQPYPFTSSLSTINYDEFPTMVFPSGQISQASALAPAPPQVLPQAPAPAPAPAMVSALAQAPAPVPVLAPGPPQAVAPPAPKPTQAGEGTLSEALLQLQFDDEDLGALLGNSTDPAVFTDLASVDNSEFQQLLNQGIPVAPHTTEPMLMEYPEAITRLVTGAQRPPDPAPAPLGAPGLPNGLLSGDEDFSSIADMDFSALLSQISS

Regarding `COc1cc(O)c2c(=O)c3cc4c5c(c(O)cc(O)c5c3oc2c1)OC4(C)C`, the result in test [1], in test [2] and in test [3] was inactive.

With `C=C(C)[C@H]1Cc2c(oc3c4c(cc(O)c3c2=O)OC(C)(C)C=C4)-c2c(O)cc(O)c(O)c21` [ARTOBILOXANTHONE], the EC50 in test [2] was above 10 µM.

Take `C[C@H]1[C@H](C)CC[C@]2(C(=O)O)CC[C@]3(C)C(=CC[C@@H]4[C@@]5(C)CC[C@H](O)C(C)(C)[C@@H]5CC[C@]43C)[C@H]12`: the outcome in test [1], in test [2] and in test [3] was inactive.

As to `CC1(C)C=Cc2cc3c(cc2O1)Oc1cc(O)ccc1C(O)=C3` [ARTORISTILBENE], the EC50 in test [2] was 10.7 µM.

For `C=C(C)[C@@H]1CC[C@]2(C(=O)O)CC[C@]3(C)[C@H](CC[C@@H]4[C@@]5(C)CC[C@H](O)C(C)(C)[C@@H]5CC[C@]43C)[C@@H]12`, the outcome in test [1], in test [2] and in test [3] was inactive.

`C=C(C)c1cc2c(=O)c3c(O)c(CC=C(C)C)c(O)cc3oc2c2c(O)c3c(c(O)c12)OC(C)(C)C=C3`: the result in test [1], in test [2] and in test [3] was inactive.

Regarding `CC(=O)O[C@H]1C(=O)[C@@]2(C)[C@H]([C@H](OC(=O)c3ccccc3)[C@]3(O)C[C@H](OC(=O)[C@H](O)[C@@H](NC(=O)c4ccccc4)c4ccccc4)C(C)=C1C3(C)C)[C@]1(OC(C)=O)CO[C@@H]1C[C@@H]2O` [PACLITAXEL], the EC50 in test [2] turned out to be 0.0001 µM.

As to `C=C(C)c1cc2c(=O)c3c(O)c(CC=C(C)C)c(O)cc3oc2c2c1C(=O)C(O)=C(CC=C(C)C)C2=O` [ARTORIGIDIN C], the EC50 in test [2] was above 10 µM.

With `CC(C)=CCc1c(O)cc2oc3c(cc4c5c(c(O)c(CC=C(C)C)c(O)c53)OC4(C)C)c(=O)c2c1O`, the outcome in test [1], in test [2] and in test [3] was inactive.
